Experimental data published in ChEMBL document CHEMBL1153317, “Design, synthesis, and structure-activity relationship of novel CCR2 antagonists” (Bioorg Med Chem Lett, 2009).

What was measured:
[1] = biological target: T1, C-C chemokine receptor type 2 (Homo sapiens, UniProt P41597); experiment: Displacement of [125I]hMCP1 from human CCR2 receptor expressed in CHO cells; format: cell-based
Summary of the method: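 CHO cells expressing human CCR2b (5 × 10⁴) incubated 60 min at room temperature with ¹²⁵I-hMCP-1 (20–50 pM) plus varied competitor concentrations in 50 mM Hepes, 5 mM MgCl₂, 1 mM CaCl₂, pH 7.4. Stopped by filtration on polyethyleneimine-presoaked GF/B filters, washed with 25 mM Hepes pH 7.5/500 mM NaCl. IC50 is the average of triplicate measurements.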
Target sequence in this assay (P41597 whole entry): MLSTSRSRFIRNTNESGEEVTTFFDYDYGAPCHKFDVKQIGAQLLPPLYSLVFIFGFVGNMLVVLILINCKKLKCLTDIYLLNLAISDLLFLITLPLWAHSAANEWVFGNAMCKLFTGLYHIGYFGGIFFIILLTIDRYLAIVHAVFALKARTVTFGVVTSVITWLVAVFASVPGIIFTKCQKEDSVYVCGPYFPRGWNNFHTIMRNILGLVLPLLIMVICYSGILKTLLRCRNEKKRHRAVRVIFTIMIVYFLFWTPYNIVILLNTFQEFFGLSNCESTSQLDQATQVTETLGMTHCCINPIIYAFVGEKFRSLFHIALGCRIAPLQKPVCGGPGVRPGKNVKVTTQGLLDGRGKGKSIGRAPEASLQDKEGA

[2] = Oral bioavailability in rhesus monkey at 2 mg/kg; format: ADME, organism-based, Macaca mulatta; conditions: in vivo
[3] = Cmax in Sprague-Dawley rat at 3 mg/kg, po; format: ADME, organism-based; set-up: dose 3 mg/kg, route oral; conditions: in vivo
[4] = AUC in Beagle dog at 2 mg/kg, po; format: ADME, organism-based, Canis lupus familiaris; set-up: dose 2 mg/kg, route oral; conditions: plasma
[5] = Tmax in rhesus monkey at 2 mg/kg, po; format: ADME, organism-based, Macaca mulatta; set-up: dose 2 mg/kg, route oral; conditions: in vivo
[6] = Tmax in Beagle dog at 2 mg/kg, po; format: ADME, organism-based, Canis lupus familiaris; set-up: dose 2 mg/kg, route oral; conditions: in vivo
[7] = AUC in Sprague-Dawley rat at 3 mg/kg, po; format: ADME, organism-based; set-up: dose 3 mg/kg, route oral; conditions: plasma
[8] = Oral bioavailability in Sprague-Dawley rat at 3 mg/kg; format: ADME, organism-based; conditions: in vivo
[9] = Tmax in Sprague-Dawley rat at 3 mg/kg, po; format: ADME, organism-based; set-up: dose 3 mg/kg, route oral; conditions: in vivo
[10] = Cmax in Beagle dog at 2 mg/kg, po; format: ADME, organism-based, Canis lupus familiaris; set-up: dose 2 mg/kg, route oral; conditions: in vivo
[11] = AUC in rhesus monkey at 2 mg/kg, po; format: ADME, organism-based, Macaca mulatta; set-up: dose 2 mg/kg, route oral; conditions: plasma
[12] = Cmax in rhesus monkey at 2 mg/kg, po; format: ADME, organism-based, Macaca mulatta; set-up: dose 2 mg/kg, route oral; conditions: in vivo
[13] = Oral bioavailability in Beagle dog at 2 mg/kg; format: ADME, organism-based, Canis lupus familiaris; conditions: in vivo
[14] = biological target: T1, C-C chemokine receptor type 2; experiment: Displacement of [125I]hMCP1 from human CCR2 receptor expressed in CHO cells at 1 uM; format: cell-based
Target sequence in this assay (P41597 whole entry, looked up): as the sequence (P41597 whole entry) above

IC50 [1] [nM]	Structure (SMILES)	other results
22	CC(C)[C@]1(C(=O)NCc2cc(C(F)(F)F)cc(C(F)(F)F)c2)CC[C@@H](NC2CCSCC2)C1	
	CC(C)[C@]1(C(=O)NCc2cc(C(F)(F)F)cc(C(F)(F)F)c2)CC[C@@H](N[C@H]2CCOC[C@H]2C)C1	bioavailability [2]: 2%; Cmax [3]: 735 nM; AUC [4]: 0.62 µM·h; Tmax [5]: 60 min; Tmax [6]: 45 min; AUC [7]: 0.76 µM·h; bioavailability [8]: 42%; Tmax [9]: 15 min; Cmax [10]: 422 nM; AUC [11]: 0.01 µM·h; Cmax [12]: 4 nM; bioavailability [13]: 28%
175	CC(C)[C@]1(C(=O)NCc2cc(C(F)(F)F)cc(C(F)(F)F)c2)CC[C@@H](NC2CCCCCC2)C1	
259	CC(C)[C@]1(C(=O)NCc2cc(C(F)(F)F)cc(C(F)(F)F)c2)CC[C@@H](NC2CCOCC2F)C1 (stereo in doubt; 63)	
30	CC(C)[C@]1(C(=O)NCc2cc(C(F)(F)F)cc(C(F)(F)F)c2)CC[C@@H](NC2CCCOCC2)C1 (some centres undefined)	
77	CC(C)[C@]1(C(=O)NCc2cc(C(F)(F)F)cc(C(F)(F)F)c2)CC[C@@H](NC2CCc3ccccc32)C1 (some centres undefined)	
239	CC(C)[C@]1(C(=O)NCc2cc(C(F)(F)F)cc(C(F)(F)F)c2)CC[C@@H](NC2CCc3ccccc3C2)C1 (some centres undefined)	
85	CC(C)[C@]1(C(=O)NCc2cc(C(F)(F)F)cc(C(F)(F)F)c2)CC[C@@H](NC2CCOC2)C1 (some centres undefined)	
51	CC(C)[C@]1(C(=O)NCc2cc(C(F)(F)F)cc(C(F)(F)F)c2)CC[C@@H](NC2CCOCC2O)C1 (some centres undefined)	
28	Cc1ccc(-c2ccc3c(c2)C=C(C(=O)Nc2ccc(C[N+](C)(C)C4CCOCC4)cc2)CCC3)cc1	
42	CC1COCCC1N[C@@H]1CC[C@@](C(=O)NCc2cc(C(F)(F)F)cc(C(F)(F)F)c2)(C(C)C)C1 (stereo in doubt; 57)	
4	CC1COCCC1N[C@@H]1CC[C@@](C(=O)NCc2cc(C(F)(F)F)cc(C(F)(F)F)c2)(C(C)C)C1 (stereo in doubt; 58)	
362	CC(C)[C@]1(C(=O)NCc2cc(C(F)(F)F)cc(C(F)(F)F)c2)CC[C@@H](NCC2CCOCC2)C1	
4.6	CC(C)[C@]1(C(=O)NCc2cc(C(F)(F)F)cc(C(F)(F)F)c2)CC[C@@H](NC2CCOCC2)C1	
28	CC1CC(N[C@@H]2CC[C@@](C(=O)NCc3cc(C(F)(F)F)cc(C(F)(F)F)c3)(C(C)C)C2)CCO1 (some centres undefined)	
419	CC(C)[C@]1(C(=O)NCc2cc(C(F)(F)F)cc(C(F)(F)F)c2)CC[C@@H](NC2CCOc3ccccc32)C1 (some centres undefined)	
123	CC(C)[C@]1(C(=O)NCc2cc(C(F)(F)F)cc(C(F)(F)F)c2)CC[C@@H](NC2CCOCC2C2CC2)C1 (some centres undefined)	
64	CC(C)[C@]1(C(=O)NCc2cc(C(F)(F)F)cc(C(F)(F)F)c2)CC[C@@H](NC2CCCCC2)C1	
	CC(C)[C@]1(C(=O)NCc2cc(C(F)(F)F)cc(C(F)(F)F)c2)CC[C@@H](NC2CCNCC2)C1	Activity [14]: 21%

IC50 [1] [nM]	Structure (SMILES)	other results
187	CC(C)[C@]1(C(=O)NCc2cc(C(F)(F)F)cc(C(F)(F)F)c2)CC[C@@H](NC2Cc3ccccc3C2)C1	
14.3	CC(C)[C@]1(C(=O)NCc2cc(C(F)(F)F)cc(C(F)(F)F)c2)CC[C@@H](NC2CCOCC2F)C1 (stereo in doubt; 64)	
5.6	CCC1COCCC1N[C@@H]1CC[C@@](C(=O)NCc2cc(C(F)(F)F)cc(C(F)(F)F)c2)(C(C)C)C1 (stereo in doubt; 61)	
7	CC1COCC(C)C1N[C@@H]1CC[C@@](C(=O)NCc2cc(C(F)(F)F)cc(C(F)(F)F)c2)(C(C)C)C1 (some centres undefined)	
56	CC(C)[C@]1(C(=O)NCc2cc(C(F)(F)F)cc(C(F)(F)F)c2)CC[C@@H](NC2CCCOC2)C1 (some centres undefined)	
765	CC(C)[C@]1(C(=O)NCc2cc(C(F)(F)F)cc(C(F)(F)F)c2)CC[C@@H](NC2CCOCC2(O)C(F)(F)F)C1 (some centres undefined)	
6	CC(C)[C@]1(C(=O)NCc2cc(C(F)(F)F)cc(C(F)(F)F)c2)CC[C@@H](NC2CCOCC2F)C1 (stereo in doubt; 50)	
7.8	CCCC1COCCC1N[C@@H]1CC[C@@](C(=O)NCc2cc(C(F)(F)F)cc(C(F)(F)F)c2)(C(C)C)C1 (some centres undefined)	
1.5	CC1COCCC1N[C@@H]1CC[C@@](C(=O)NCc2cc(C(F)(F)F)cc(C(F)(F)F)c2)(C(C)C)C1 (stereo in doubt; 45)	
36	CC(C)[C@]1(C(=O)NCc2cc(C(F)(F)F)cc(C(F)(F)F)c2)CC[C@@H](NC2CCSC2)C1 (some centres undefined)	
156	CC(C)[C@]1(C(=O)NCc2cc(C(F)(F)F)cc(C(F)(F)F)c2)CC[C@@H](NC2CCCC2)C1	
5.5	CC(C)[C@]1(C(=O)NCc2cc(C(F)(F)F)cc(C(F)(F)F)c2)CC[C@@H](NC2CCOCC2C(F)(F)F)C1 (some centres undefined)	
141	CCC1COCCC1N[C@@H]1CC[C@@](C(=O)NCc2cc(C(F)(F)F)cc(C(F)(F)F)c2)(C(C)C)C1 (stereo in doubt; 60)	
1.2	CC1COCCC1N[C@@H]1CC[C@@](C(=O)NCc2cc(C(F)(F)F)cc(C(F)(F)F)c2)(C(C)C)C1 (stereo in doubt; 59)	
631	CC(C)[C@]1(C(=O)NCc2cc(C(F)(F)F)cc(C(F)(F)F)c2)CC[C@@H](NC2CCS(=O)(=O)CC2)C1	
3	CCC1COCCC1N[C@@H]1CC[C@@](C(=O)NCc2cc(C(F)(F)F)cc(C(F)(F)F)c2)(C(C)C)C1 (stereo in doubt; 62)	
193	CC(C)[C@]1(C(=O)NCc2cc(C(F)(F)F)cc(C(F)(F)F)c2)CC[C@@H](NC2CCC2)C1	
230	CC(C)[C@]1(C(=O)NCc2cc(C(F)(F)F)cc(C(F)(F)F)c2)CC[C@@H](NC2CCOCC2(C)C)C1 (some centres undefined)	
3	CCC1COCCC1N[C@@H]1CC[C@@](C(=O)NCc2cc(C(F)(F)F)cc(C(F)(F)F)c2)(C(C)C)C1 (stereo in doubt; 46)	
